Assay results from ChEMBL document CHEMBL3393003, “1,2,3,9b-Tetrahydro-5H-imidazo[2,1-a]isoindol-5-ones as a new class of respiratory syncytial virus (RSV) fusion inhibitors. Part 2: identification of BTA9881 as a preclinical candidate” (Bioorg Med Chem Lett, 2015).
Converted amounts (≈) assume the structure as drawn.

Key:
[1] = tested on: Respiratory syncytial virus; assay: Antiviral activity against respiratory syncytial virus A2 infected in human Hep2 cells assessed as reduction in virus-induced cytopathic effect after 5 days by MTT assay; format: functional, organism-based; conditions: A2, HEp-2, 120 h
Summary of the method: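 HEp2 cells (1.0 × 10⁴/well) infected at low moi (RSV A2 at moi 0.01) and added to serial compound dilutions; incubated 5 days at 37 °C, 5% CO₂. CPE read by MTT (1 mg/ml) metabolism after 2 h incubation.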

[2] = Cytotoxicity against human Hep2 cells assessed as reduction in cell viability after 5 days by MTT assay; format: cell-based, HEp-2
Summary of the method: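 Uninfected HEp2 cells (1.0 × 10⁴/well) exposed to serial compound dilutions for 5 days at 37 °C, 5% CO₂. Viability read by MTT (1 mg/ml) metabolism after 2 h incubation.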

[3] = tested on: Respiratory syncytial virus; assay: Antiviral activity against respiratory syncytial virus Long infected in human Hep2 cells assessed as reduction in virus-induced cytopathic effect after 5 days by MTT assay; format: functional, organism-based; conditions: HEp-2, 120 h
[4] = Plasma clearance in Sprague-Dawley rat at 2 mg/kg, iv; format: ADME, organism-based; design: dose 2 mg/kg, route intravenous
[5] = Kinetic solubility in isotonic phosphate buffer at pH 6.5 by nephelometry; format: physicochemical; conditions: read-out: Kinetic_solubility
Summary of the method: (§1)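 Compound dissolved in DMSO and added to 0.01 M HCl (pH 2) or pH 6.5 isotonic phosphate buffer, 1% final DMSO. Solubility range determined by nephelometry.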

[6] = Lipophilicity, log D of the compound at pH 7.4 by chromatography; format: physicochemical; conditions: buffer
Summary of the method: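 Effective logD measured chromatographically on an LC-ABZ column, octanol-saturated mobile phase at pH 7.4.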

[7] = Elimination half life in Sprague-Dawley rat at 19 mg/kg, po; format: ADME, organism-based; design: dose 19 mg/kg, route oral; conditions: in vivo, read-out: beta t1/2 (converted)
Summary of the method: (§2)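 Male Sprague Dawley rats, n = 2, oral dose as suspension in hydroxypropylmethylcellulose, in carboxymethylcellulose, or in 0.5% HPMC/0.5% benzyl alcohol/0.4% Tween80. Cmax (µM), T1/2 and F (%) derived from plasma levels.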

[8] = Apparent volume of distribution in Sprague-Dawley rat at 2 mg/kg, iv; format: ADME, organism-based; design: dose 2 mg/kg, route intravenous; conditions: in vivo, read-out: Vz
[9] = tested on: Respiratory syncytial virus; assay: Antiviral activity against respiratory syncytial virus B1 infected in human Hep2 cells assessed as reduction in virus-induced cytopathic effect after 5 days by MTT assay; format: functional, organism-based; conditions: B1, HEp-2, 120 h
[10] = Elimination half life in Sprague-Dawley rat at 2 mg/kg, iv; format: ADME, organism-based; design: dose 2 mg/kg, route intravenous; conditions: in vivo, read-out: beta t1/2 (converted)
[11] = Oral bioavailability in Sprague-Dawley rat at 19 mg/kg; format: ADME, organism-based; conditions: in vivo; summary of the method: as §2
[12] = Cmax in Sprague-Dawley rat at 19 mg/kg, po; format: ADME, organism-based; design: dose 19 mg/kg, route oral; conditions: in vivo; summary of the method: as §2
[13] = Kinetic solubility in 0.01M HCl buffer at pH 2.0 by nephelometry; format: physicochemical; conditions: read-out: Kinetic_solubility; summary of the method: as §1
[14] = tested on: Respiratory syncytial virus; assay: Potency shift index, ratio of EC50 for respiratory syncytial virus A2 infected in human Hep2 in presence of 1.5 mg/mL Alpha-1-acid glycoprotein to EC50 for respiratory syncytial virus A2 infected in human Hep2 in absence of Alpha-1-acid glycoprotein; format: functional
[15] = tested on: Respiratory syncytial virus; assay: Resistance index, ratio of EC50 for VP-14637 resistant respiratory syncytial virus Long expressing F protein D489Y mutant to EC50 for wild type Respiratory syncytial virus Long
[16] = tested on: Respiratory syncytial virus; assay: Resistance index, ratio of EC50 for drug resistant respiratory syncytial virus Long expressing F protein Q494L mutant to EC50 for wild type Respiratory syncytial virus Long
[17] = tested on: Respiratory syncytial virus; assay: Resistance index, ratio of EC50 for drug resistant respiratory syncytial virus B1 expressing F protein L141F mutant to EC50 for wild type Respiratory syncytial virus B1; format: functional
[18] = Drug metabolism in iv dosed Sprague-Dawley rat urine assessed as formation of pyridine N-oxides level; format: ADME, organism-based; conditions: in vivo
Plasma [19] = assay: Drug metabolism in orally dosed Sprague-Dawley rat plasma assessed as formation of pyridine N-oxides level; format: ADME, organism-based; conditions: in vivo, po
Plasma [20] = assay: Drug metabolism in iv dosed Sprague-Dawley rat plasma assessed as formation of pyridine N-oxides level; format: ADME, organism-based; conditions: in vivo
[21] = Drug metabolism in orally dosed Sprague-Dawley rat urine assessed as formation of pyridine N-oxides level; format: ADME, organism-based; conditions: in vivo, po

SMILES | EC50 [1] [nM] | CC50 at 120 h [2] [nM] | Ratio EC50 [14] | also measured
Cn1cncc1C(=O)N1CCN2C(=O)c3ccncc3C21c1ccc(Cl)cc1 (racemic) | 730 | > 20000 | – | –
O=C(NCc1ccc(F)cc1)N1CCN2C(=O)c3ccncc3C12c1ccc(Cl)cc1 (racemic) | 930 | > 20000 | – | –
Cn1cnc(C(=O)N2CCN3C(=O)c4ccncc4C23c2ccc(Cl)cc2)c1 (racemic) | 750 | > 20000 | – | –
O=C(c1ccoc1)N1CCN2C(=O)c3ccncc3[C@]12c1ccc(Cl)cc1 | 10 | – | – | EC50 [3]: 32 nM; clearance [4]: 55 mL/min/kg; solubility kinetic [5]: > 100 µg/mL; chromatographic logD [6]: 2.5; half-life [7]: 3.1 h; Vd [8]: 11 L/kg; EC50 [9]: 85 nM; half-life [10]: 2.4 h; bioavailability [11]: 35%; Cmax [12]: 770 nM; solubility kinetic [13]: 50 µg/mL (≈ 132 µM)
O=C(c1cccc(Cl)n1)N1CCN2C(=O)c3ccncc3C12c1ccc(Cl)cc1 (racemic) | 110 | > 17000 | 27 | –
O=C(c1ccoc1)N1CCN2C(=O)c3ccncc3C12c1ccc(Cl)cc1 (racemic) | 96 | > 19000 | 2.4 | –
O=C(c1cscn1)N1CCN2C(=O)c3ccncc3C12c1ccc(Cl)cc1 (racemic) | 180 | > 18000 | 16 | –
O=C(c1cccs1)N1CCN2C(=O)c3ccncc3C12c1ccc(Cl)cc1 (racemic) | 130 | > 18000 | 12 | –
O=C(c1ccc(F)cc1)N1CCN2C(=O)c3ccncc3C12c1ccc(Cl)cc1 (racemic) | – | – | 7.2 | clearance [4]: 2.7 mL/min/kg; Vd [8]: 6 L/kg; half-life [10]: > 24 h
O=C(Nc1ccc(F)cc1)N1CCN2C(=O)c3ccncc3C12c1ccc(Cl)cc1 (racemic) | 1000 | > 20000 | – | –
O=C(c1ccc(F)cc1)N1CCN2C(=O)c3cc[n+]([O-])cc3[C@]12c1ccc(Cl)cc1 | 170 | – | – | –
O=C(c1cccnc1)N1CCN2C(=O)c3ccncc3[C@@]12c1ccc(Cl)cc1 | > 1200 | – | – | –
Cc1nc(C(=O)N2CCN3C(=O)c4ccncc4C23c2ccc(Cl)cc2)cs1 (racemic) | 73 | > 18000 | 5.7 | –
Cc1nnnn1N/C=C1\C=CC(=O)C(C(C2=C/C(=C/Nn3nnnc3C)C=CC2=O)c2ccc(O)cc2)=C1 (stereo unspecified) | – | – | – | Ratio EC50 [15]: >2174
Cc1oc(-c2ccccc2)cc1C(=O)N1CCN2C(=O)c3ccncc3C21c1ccc(Cl)cc1 (racemic) | 1600 | > 15000 | – | –
O=C(c1cccnc1)N1CCN2C(=O)c3ccncc3C12c1ccc(Cl)cc1 (racemic) | 210 | > 51000 | 2.8 | –
O=C(c1ccc(F)nc1)N1CCN2C(=O)c3ccncc3[C@@]12c1ccc(Cl)cc1 | 7800 | – | – | –
O=C(c1csc(-c2cccnc2)n1)N1CCN2C(=O)c3ccncc3[C@]12c1ccc(Cl)cc1 | 13 | – | – | –
O=C(c1ccoc1)N1CCN2C(=O)c3ccncc3[C@@]12c1ccc(Cl)cc1 | 670 | – | – | –
O=C(c1ccon1)N1CCN2C(=O)c3ccncc3C12c1ccc(Cl)cc1 (racemic) | 180 | > 20000 | 11 | –

SMILES | EC50 [1] [nM] | CC50 at 120 h [2] [nM] | Ratio EC50 [14] | also measured
Cn1cccc1C(=O)N1CCN2C(=O)c3ccncc3C21c1ccc(Cl)cc1 (racemic) | 20 | > 20000 | 91 | –
O=C(c1ccccn1)N1CCN2C(=O)c3ccncc3C12c1ccc(Cl)cc1 (racemic) | 770 | > 19000 | – | –
O=C(c1ccsc1)N1CCN2C(=O)c3ccncc3C12c1ccc(Cl)cc1 (racemic) | 170 | > 18000 | 27 | –
O=C(c1ccc(F)cc1)N1CCN2C(=O)c3ccncc3[C@]12c1ccc(Cl)cc1 | 110 | – | – | –
O=c1n(Cc2nc3ccccc3n2CCCCO)c2cnccc2n1C1CC1 | – | – | – | Ratio EC50 [16]: 10; Ratio EC50 [15]: >20000; Ratio EC50 [17]: >345
O=C(c1ccno1)N1CCN2C(=O)c3ccncc3C12c1ccc(Cl)cc1 (racemic) | 370 | > 19000 | – | –
O=C(c1csc(-c2ccncc2)n1)N1CCN2C(=O)c3ccncc3C12c1ccc(Cl)cc1 (racemic) | 2300 | > 15000 | – | –
O=C(c1ccc(F)cc1)N1CCN2C(=O)c3cc[n+]([O-])cc3[C@@]12c1ccc(Cl)cc1 | 8600 | – | – | –
O=C(c1ccc(F)nc1)N1CCN2C(=O)c3ccncc3C12c1ccc(Cl)cc1 (racemic) | 93 | > 48000 | 1.8 | Drug metabolism [18]: metabolite_detected; Drug metabolism (Plasma [19]): metabolite_detected; Drug metabolism (Plasma [20]): metabolite_detected; Drug metabolism [21]: metabolite_detected
O=C(c1cc2ccccc2o1)N1CCN2C(=O)c3ccncc3C12c1ccc(Cl)cc1 (racemic) | 6400 | > 17000 | – | –
Cn1cc(C(=O)N2CCN3C(=O)c4ccncc4[C@@]32c2ccc(Cl)cc2)c(C(F)(F)F)n1 | 7.2 | – | – | EC50 [3]: 6.4 nM; solubility kinetic [5]: 25 µg/mL (≈ 54.1 µM); chromatographic logD [6]: 3; EC50 [9]: 100 nM; solubility kinetic [13]: > 100 µg/mL
O=C(c1ccc2ccccc2n1)N1CCN2C(=O)c3ccncc3C12c1ccc(Cl)cc1 (racemic) | 8500 | > 17000 | – | –
O=C(c1csc(-c2cccs2)n1)N1CCN2C(=O)c3ccncc3C12c1ccc(Cl)cc1 (racemic) | 27 | > 15000 | 16 | –
O=C(c1csc(-c2cccnc2)n1)N1CCN2C(=O)c3ccncc3C12c1ccc(Cl)cc1 (racemic) | 25 | > 15000 | 10 | –
O=C(NCCc1ccc(F)cc1)N1CCN2C(=O)c3ccncc3C12c1ccc(Cl)cc1 (racemic) | 620 | > 20000 | – | –
Cc1cc(C(=O)N2CCN3C(=O)c4ccncc4C32c2ccc(Cl)cc2)c(C)o1 (racemic) | 120 | > 18000 | 14 | –
Cc1ccc(CCCO)c(NCc2ccc3nc(NCCCN4CCOCC4)n(Cc4nc(C)ccc4O)c3c2)c1 | – | – | – | Ratio EC50 [16]: 11.5; Ratio EC50 [15]: >10000; Ratio EC50 [17]: >3333
O=C(c1ccc(F)cc1)N1CCN2C(=O)c3cc[n+]([O-])cc3C12c1ccc(Cl)cc1 (racemic) | – | – | – | clearance [4]: 2.4 mL/min/kg; Vd [8]: 1.3 L/kg; half-life [10]: 6.5 h
O=C(c1csc(-c2cccnc2)n1)N1CCN2C(=O)c3ccncc3[C@@]12c1ccc(Cl)cc1 | 920 | – | – | –
O=C(c1ccc(F)cc1)N1CCN2C(=O)c3ccncc3[C@@]12c1ccc(Cl)cc1 | 14000 | – | – | –
